According to ChEMBL document CHEMBL1649117, “GRL-02031, a novel nonpeptidic protease inhibitor (PI) containing a stereochemically defined fused cyclopentanyltetrahydrofuran potent against multi-PI-resistant human immunodeficiency virus type 1 in vitro” (Antimicrob Agents Chemother, 2009):

Tests used:
[1] = test system: Human immunodeficiency virus 1; assay: Antiviral activity against HIV1 NL4-3 harboring L10I/G48V/I54V/L90M amino acid substitution in protease encoding region infected in human MT4 cells assessed as inhibition of p24 Gag protein production selected at 5 uM of saquinavir by ELISA; format: functional, organism-based; conditions: Human immunodeficiency virus 1, NL4-3, MT4
Method in brief: (§1)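 HIV-1NL4-3 (500 TCID50s) was passaged in MT-4 cells, starting at 0.01–0.03 µM PI and raising the drug generally two- to threefold as virus propagated. Cell-free passage used day-7 supernatants. Variants were then tested in MT-4 cells (10^5/ml) with 100 TCID50s, with or without drug, at 37°C. Day-7 p24 Gag was read by chemiluminescent immunoassay; EC50 vs drug-free control; triplicate.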

[2] = test system: Human immunodeficiency virus 1; assay: Antiviral activity against HIV1 G harboring L10I/V11I/T12E/I15V/L19I/R41K/M46L/L63P/A71T/V82A/L90M in protease encoding region infected in human PHA-PBC assessed as inhibition of p24 Gag protein production by ELISA; format: functional, organism-based; conditions: Human immunodeficiency virus 1, G
Method in brief: (§2)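 Phytohemagglutinin-stimulated PBMs (10^6/ml) infected with 50 TCID50s of each primary isolate, cultured with or without drug in 10-fold serial dilutions. On day 7, supernatant p24 Gag was measured by automated chemiluminescent enzyme immunoassay. […] Triplicate.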

[3] = test system: Human immunodeficiency virus 1; assay: Antiviral activity against HIV1 JSL harboring L10I/L24I/L33F/E35D/M36I/N37S/M46L/I54V/R57K/I62V/L63P/A71V/G73S/82A in protease encoding region infected in human PHA-PBC assessed as inhibition of p24 Gag protein production by ELISA; format: functional, organism-based; conditions: Human immunodeficiency virus 1, JSL; method in brief: as §2
[4] = test system: Human immunodeficiency virus 1; assay: Antiviral activity against HIV1 MOKW infected in human PHA-PBC assessed as inhibition of p24 Gag protein production by ELISA; format: functional, organism-based; conditions: Human immunodeficiency virus 1, MOKW; method in brief: as §2
[5] = test system: Human immunodeficiency virus 1; assay: Antiviral activity against HIV1 C harboring L10I/I15V/K20R/L24I/M36I/M46L/I54V/I62V/L63P/K70Q/V82A/L89M in protease encoding region infected in human PHA-PBC assessed as inhibition of p24 Gag protein production by ELISA; format: functional, organism-based; conditions: Human immunodeficiency virus 1, C; method in brief: as §2
[6] = test system: Human immunodeficiency virus 1; assay: Antiviral activity against HIV1 NL4-3 harboring M46I/V82F/I84V amino acid substitution in protease encoding region infected in human MT4 cells assessed as inhibition of p24 Gag protein production selected at 5 uM of ritonavir by ELISA; format: functional, organism-based; conditions: Human immunodeficiency virus 1, NL4-3, MT4; method in brief: as §1
[7] = test system: Human immunodeficiency virus 1; assay: Antiviral activity against HIV1 TM harboring L10I/K14R/R41K/M46L/I54V/L63P/A71V/V82A/L90M/I93L in protease encoding region infected in human PHA-PBC assessed as inhibition of p24 Gag protein production by ELISA; format: functional, organism-based; conditions: Human immunodeficiency virus 1, TM; method in brief: as §2
[8] = test system: Human immunodeficiency virus 1; assay: Antiviral activity against HIV1 NL4-3 harboring L23I/K43I/M46I/I50L/G51A/A71V amino acid substitution in protease encoding region infected in human MT4 cells assessed as inhibition of p24 Gag protein production selected at 1 uM of atazanavir by ELISA; format: functional, organism-based; conditions: Human immunodeficiency virus 1, NL4-3, MT4; method in brief: as §1
[9] = test system: Human immunodeficiency virus 1; assay: Antiviral activity against HIV1 B harboring L10I/I15V/E35D/N37E/K45R/I54V/L63P/A71V/V82T/L90M/I93L/C95F in protease encoding region infected in human PHA-PBC assessed as inhibition of p24 Gag protein production by ELISA; format: functional, organism-based; conditions: Human immunodeficiency virus 1, B; method in brief: as §2
[10] = test system: Human immunodeficiency virus 1; assay: Antiviral activity against HIV1 NL4-3 harboring L10F/L24I/M46I/L63P/A71V/G73S/V82T amino acid substitution in protease encoding region infected in human MT4 cells assessed as inhibition of p24 Gag protein production selected at 5 uM of indinavir by ELISA; format: functional, organism-based; conditions: Human immunodeficiency virus 1, NL4-3, MT4; method in brief: as §1
[11] = test system: Human immunodeficiency virus 1; assay: Antiviral activity against HIV1 MM harboring L10I/K43T/M46L/I54V/L63P/A71V/V82A/L90M/Q92K in protease encoding region infected in human PHA-PBC assessed as inhibition of p24 Gag protein production by ELISA; format: functional, organism-based; conditions: Human immunodeficiency virus 1, MM; method in brief: as §2
[12] = test system: Human immunodeficiency virus 1; assay: Antiviral activity against HIV1 NL4-3 harboring L10F/D30N/K45I/A71V/T74S amino acid substitution in protease encoding region infected in human MT4 cells assessed as inhibition of p24 Gag protein production selected at 5 uM of nelfinavir by ELISA; format: functional, organism-based; conditions: Human immunodeficiency virus 1, NL4-3, MT4; method in brief: as §1
[13] = test system: Human immunodeficiency virus; assay: Antiviral activity against HIV1 LAI infected in human MT2 cells after 7 days by MTT assay; format: functional, organism-based; conditions: Human immunodeficiency virus 1, LAI, MT2, 168 h
[14] = test system: Human immunodeficiency virus 1; assay: Antiviral activity against HIV1 NL4-3 infected in human MT4 cells assessed as inhibition of p24 gag protein production by ELISA; format: functional, organism-based; conditions: Human immunodeficiency virus 1, NL4-3, MT4
Method in brief: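 MT-4 cells (10^5/ml) were infected with 100 TCID50s of HIV-1 and cultured at 37°C with or without various drug concentrations. On day 7, supernatant p24 Gag was measured by automated chemiluminescent enzyme immunoassay. […] Assays were run in triplicate.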

[15] = test system: Human immunodeficiency virus 1; assay: Antiviral activity against HIV1 ERS104pre infected in human PHA-PBC assessed as inhibition of p24 Gag protein production by ELISA; format: functional, organism-based; conditions: Human immunodeficiency virus 1, ERS104pre
Method in brief: (§3)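 Phytohemagglutinin-stimulated PBMs (10^6/ml) infected with 50 TCID50s of each primary isolate, cultured with or without drug in 10-fold serial dilutions. On day 7, supernatant p24 Gag was measured by automated chemiluminescent enzyme immunoassay. Triplicate.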

[16] = test system: Human immunodeficiency virus 1; assay: Antiviral activity against HIV1 A harboring L10I/I15V/E35D/N37E/K45R/I54V/L63P/A71V/V82T/L90M/I93L/C95F in protease encoding region infected in human PHA-PBC assessed as inhibition of p24 Gag protein production by ELISA; format: functional, organism-based; conditions: Human immunodeficiency virus 1, A; method in brief: as §3
[17] = test system: Human immunodeficiency virus 1; assay: Antiviral activity against HIV1 NL4-3 harboring L10F/L33F/M46I/I47V/Q58E/V82I/I84V/I85V amino acid substitution in protease encoding region infected in human MT4 cells assessed as inhibition of p24 Gag protein production selected at 5 uM of GRL-02031 by ELISA; format: functional, organism-based; conditions: Human immunodeficiency virus 1, NL4-3, MT4
Method in brief: (§4)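 Cell-free passage used day-7 supernatants. Variants were then tested in MT-4 cells (10^5/ml) with 100 TCID50s, with or without drug, at 37°C. Day-7 p24 Gag was read by chemiluminescent immunoassay; EC50 vs drug-free control; triplicate.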

[18] = test system: Human immunodeficiency virus 1; assay: Antiviral activity against HIV1 NL4-3 harboring L10F/V32I/M46I/I54M//A71V/I84V amino acid substitution in protease encoding region infected in human MT4 cells assessed as inhibition of p24 Gag protein production selected at 5 uM of amprenavir by ELISA; format: functional, organism-based; conditions: Human immunodeficiency virus 1, NL4-3, MT4; method in brief: as §4
[19] = test system: Human immunodeficiency virus 1; assay: Antiviral activity against HIV1 NL4-3 harboring L10F/M46I/I54V/V82A amino acid substitution in protease encoding region infected in human MT4 cells assessed as inhibition of p24 Gag protein production selected at 1 uM of Lopinavir by ELISA; format: functional, organism-based; conditions: Human immunodeficiency virus 1, NL4-3, MT4; method in brief: as §4
[20] = test system: Human immunodeficiency virus 1; assay: Ratio of EC50 for HIV1 B harboring L10I/I15V/E35D/N37E/K45R/I54V/L63P/A71V/V82T/L90M/I93L/C95F in protease encoding region to EC50 for HIV1 ERS104pre; format: functional
[21] = test system: Human immunodeficiency virus 1; assay: Ratio of EC50 for HIV1 MM harboring L10I/K43T/M46L/I54V/L63P/A71V/V82A/L90M/Q92K in protease encoding region infected to EC50 for HIV1 ERS104pre; format: functional
[22] = test system: Human immunodeficiency virus 1; assay: Ratio of EC50 for HIV1 JSL harboring L10I/L24I/L33F/E35D/M36I/N37S/M46L/I54V/R57K/I62V/L63P/A71V/G73S/82A in protease encoding region to EC50 for HIV1 ERS104pre; format: functional
[23] = test system: Human immunodeficiency virus 1; assay: Ratio of EC50 for HIV1 G harboring L10I/V11I/T12E/I15V/L19I/R41K/M46L/L63P/A71T/V82A/L90M in protease encoding region to EC50 for HIV1 ERS104pre; format: functional
[24] = test system: Human immunodeficiency virus 1; assay: Ratio of EC50 for HIV1 C harboring L10I/I15V/K20R/L24I/M36I/M46L/I54V/I62V/L63P/K70Q/V82A/L89M in protease encoding region to EC50 for HIV1 ERS104pre; format: functional
[25] = test system: Human immunodeficiency virus 1; assay: Ratio of EC50 for HIV1 TM harboring L10I/K14R/R41K/M46L/I54V/L63P/A71V/V82A/L90M/I93L in protease encoding region to EC50 for HIV1 ERS104pre; format: functional
Method in brief: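 PHA-stimulated PBMs (10^6/ml) infected with 50 TCID50s of primary HIV-1 isolate and cultured with 10-fold serial drug dilutions. Day 7 supernatant p24 Gag measured by chemiluminescent enzyme immunoassay. […] Triplicate. Ratio is resistant isolate EC50 over reference isolate EC50.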

[26] = test system: Human immunodeficiency virus 1; assay: Ratio of EC50 for HIV1 A harboring L10I/I15V/E35D/N37E/K45R/I54V/L63P/A71V/V82T/L90M/I93L/C95F in protease encoding region to EC50 for HIV1 ERS104pre; format: functional

Structure (SMILES)	EC50 [1] [nM]	EC50 [2] [nM]	EC50 [3] [nM]	EC50 [4] [nM]	EC50 [5] [nM]	EC50 [6] [nM]	EC50 [7] [nM]	EC50 [8] [nM]	EC50 [9] [nM]	EC50 [10] [nM]	EC50 [11] [nM]	EC50 [12] [nM]	EC50 [15] [nM]	EC50 [16] [nM]	also measured
Cc1cccc(C)c1OCC(=O)N[C@@H](Cc1ccccc1)[C@@H](O)C[C@H](Cc1ccccc1)NC(=O)[C@H](C(C)C)N1CCCNC1=O [LOPINAVIR]	700	130	740	29	460	110	230	25	250	> 1000	620	290			
CC(C)c1nc(CN(C)C(=O)N[C@H](C(=O)N[C@@H](Cc2ccccc2)C[C@H](O)[C@H](Cc2ccccc2)NC(=O)OCc2cncs2)C(C)C)cs1 [RITONAVIR]	> 1000	> 1000	> 1000	36	> 1000	> 1000	> 1000	140	> 1000	> 1000	> 1000	80	36	> 1000	EC50 [13]: 38 nM; EC50 [14]: 21 nM; EC50 [17]: 260 nM; EC50 [18]: > 1000 nM; EC50 [19]: > 1000 nM
Cc1cn([C@H]2C[C@H](N=[N+]=[N-])[C@@H](CO)O2)c(=O)[nH]c1=O [ZIDOVUDINE]		600	180	16	280		890		> 1000		450		5	120	Ratio EC50 [20]: 200; Ratio EC50 [21]: 90; Ratio EC50 [22]: 36; Ratio EC50 [23]: >120; Ratio EC50 [24]: 56; Ratio EC50 [25]: 178; Ratio EC50 [26]: 24
